Assay results taken from ChEMBL document CHEMBL3259817, “N-carbamidoyl-4-((3-ethyl-2,4,4-trimethylcyclohexyl)methyl)benzamide enhances staurosporine cytotoxic effects likely inhibiting the protective action of Magmas toward cell apoptosis” (J Med Chem, 2014).
Calls of active or inactive are those of the source. The rule behind the calls is not given here.

How the values were obtained:
[1] = Potentiation of staurosporine-induced cytotoxicity against human MCF12A cells assessed as reduction in cell viability at 5 to 10 uM after 72 hrs by ATPlite assay; assay type: cell-based; conditions: mcf-12a
Procedure, shortened: (§1)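 Cells seeded at 2 × 10^4/well, given 5 or 10 μM compound alone or combined with 50 nM staurosporine, treatments renewed every 24 h for 72 h; vehicle 0.1% DMSO. ATPlite luminescence (RLU) read-out, expressed as mean ± SE percent of vehicle-treated control; three independent experiments, six replicates each.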

TT [2] = assay: Potentiation of staurosporine-induced apoptosis in human TT cells assessed as decrease in mitochondrial membrane potential at 10 uM by JC-1 staining-based fluorescence microscopic analysis; assay type: functional, cell-based
Procedure, shortened: (§2)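 TT cells treated with 5 or 10 μM compound, 50 nM staurosporine, or the combination. Mitochondrial membrane potential assessed with JC-1 dye, 30 min at 37 °C, by fluorescence microscopy; red aggregate fluorescence indicates retained potential, green monomer fluorescence a fall in potential.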

TT [3] = assay: Induction of apoptosis in human TT cells assessed as caspase 3/7 activation at 1 to 10 uM after 72 hrs by luminescence assay; assay type: functional, cell-based
Procedure, shortened: (§3)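 TT cells (2 × 10^4/well) exposed 72 h to compound, treatment renewed every 24 h; vehicle 0.1% DMSO. Caspase-Glo 3/7 reagent added at room temperature, plates shaken 30 s, incubated 1 h, luminescence (RLU) read. Mean ± SE percent RLU vs vehicle control; three independent experiments in six replicates.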

TT [4] = assay: Potentiation of staurosporine-induced apoptosis in human TT cells assessed as caspase 3/7 activation at 10 uM after 72 hrs by ATPlite assay relative to control; assay type: functional; conditions: in the assay text read “Caspase-Glo 3/7 assay” for “ATPlite assay”
Procedure, shortened: (§4)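 TT cells (2 × 10^4/well) given 5 or 10 μM compound alone or with 50 nM staurosporine, renewed every 24 h, for 72 h. Caspase 3/7 activity by Caspase-Glo 3/7: reagent added at room temperature, 30 s shake, 1 h incubation, luminescence read. Mean ± SE percent RLU vs vehicle control, three experiments in six replicates.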

TT [5] = assay: Potentiation of staurosporine-induced cytotoxicity against human TT cells assessed as reduction in cell viability at 5 uM after 72 hrs by ATPlite assay relative to control; assay type: functional; procedure, shortened: as §1
TT [6] = assay: Effect on total TIM16 protein level in human TT cells at 10 uM after 24 hrs by Western blotting analysis; assay type: functional, cell-based
Procedure, shortened: (§5)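 TT cells treated 24 h with 10 μM compound alone or with 50 nM staurosporine, then lysed in RIPA buffer on ice 30 min and centrifuged; protein by BCA. Lysates run on 10% SDS-PAGE, blotted to nitrocellulose, probed with rabbit anti-Tim 16 (1:1000), HRP anti-rabbit IgG (1:5000), ECL detection; stripped and reprobed for β-actin loading control.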

TT [7] = assay: Potentiation of staurosporine-induced cytotoxicity against human TT cells assessed as reduction in cell viability at 10 uM after 72 hrs by ATPlite assay relative to control; assay type: functional; procedure, shortened: as §1
TT [8] = assay: Effect on total TIM16 protein level in human TT cells at 10 uM after 24 hrs by Western blotting analysis in presence of staurosporine; assay type: functional, cell-based; procedure, shortened: as §5
[9] = Cytotoxicity against human MCF12A cells assessed as reduction in cell viability at 5 to 10 uM after 72 hrs by ATPlite assay; assay type: cell-based; conditions: mcf-12a
Procedure, shortened: (§6)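 TT or MCF12A cells seeded at 2 × 10^4/well, exposed to compound for 72 h with treatment renewed every 24 h; vehicle control 0.1% DMSO. Viable cell number read by ATPlite luminescence (RLU). Results are mean ± SE percent RLU vs vehicle-treated control from three independent experiments in six replicates.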

TT [10] = assay: Induction of apoptosis in human TT cells assessed as decrease in mitochondrial membrane potential at 10 uM by JC-1 staining-based fluorescence microscopic analysis; assay type: functional, cell-based; procedure, shortened: as §2
TT [11] = assay: Cytotoxicity against human TT cells assessed as reduction in cell viability at 1 to 10 uM after 72 hrs by ATPlite assay; assay type: functional, cell-based; procedure, shortened: as §6
TT [12] = assay: Potentiation of staurosporine-induced apoptosis in human TT cells assessed as caspase 3/7 activation at 5 uM after 72 hrs by ATPlite assay relative to control; assay type: functional; conditions: in the assay text read “Caspase-Glo 3/7 assay” for “ATPlite assay”; procedure, shortened: as §4
TT [13] = assay: Potentiation of staurosporine-induced apoptosis in human TT cells assessed as caspase 3/7 activation at 5 to 10 uM after 72 hrs by ATPlite assay relative to control; assay type: functional, cell-based; conditions: in the assay text read “Caspase-Glo 3/7 assay” for “ATPlite assay”; procedure, shortened: as §4
TT [14] = assay: Cytotoxicity against human TT cells assessed as reduction in cell viability at 5 uM after 72 hrs by ATPlite assay; assay type: functional, cell-based; procedure, shortened: as §6
TT [15] = assay: Potentiation of staurosporine-induced cytotoxicity against human TT cells assessed as reduction in cell viability at 5 to 10 uM after 72 hrs by ATPlite assay; assay type: functional, cell-based; procedure, shortened: as §1
TT [16] = assay: Cytotoxicity against human TT cells assessed as reduction in cell viability at 10 uM after 72 hrs by ATPlite assay relative to control; assay type: functional; procedure, shortened: as §6
TT [17] = assay: Induction of apoptosis in human TT cells assessed as caspase 3/7 activation at 10 uM after 72 hrs by luminescence assay relative to control; assay type: functional; procedure, shortened: as §3
TT [18] = assay: Induction of apoptosis in human TT cells assessed as caspase 3/7 activation at 5 uM after 72 hrs by luminescence assay; assay type: functional, cell-based; procedure, shortened: as §3

In the case of CCC1C(C)C(Cc2ccc(C(=O)NC(=N)N)cc2)CCC1(C)C (stereo not drawn), the Activity [1] is reported as “Non-toxic”, the Activity (TT [2]) is reported as “Active” and the Activity (TT [3]) is reported as “inactive”. The Activity (TT [4]) was 330%, the Activity (TT [5]) was 12% and the Activity (TT [6]) was “inactive”. For the same compound, the Activity (TT [7]) was 20%, the Activity (TT [8]) was “inactive” and the Activity [9] was “Non-toxic”. The Activity (TT [10]) was “Active”, the Activity (TT [11]) was “inactive” and the Activity (TT [12]) was 140%.

For CCC1=C(C)/C(=C/c2ccc(C(=O)O)cc2)CCC1(C)C, the Activity (TT [3]) was “inactive”, the Activity (TT [6]) was “inactive” and the Activity (TT [8]) was “inactive”. The Activity (TT [11]) was “inactive” and the Activity (TT [13]) was “inactive”.

For CCC1=C(C)/C(=C/c2ccc(C(=O)NC(=N)N)cc2)CCC1(C)C, the Activity (TT [14]) was “inactive”, the Activity (TT [2]) was “Active” and the Activity (TT [15]) was “Active”. For the same compound, the Activity (TT [16]) was 70%, the Activity (TT [4]) was 400% and the Activity (TT [6]) was “inactive”. The Activity (TT [17]) was 300%, the Activity (TT [18]) was “inactive” and the Activity (TT [8]) was “inactive”. For the same compound, the Activity (TT [10]) was “inactive” and the Activity (TT [12]) was 40%.

For CCC1=C(C)/C(=C/c2ccc(C(N)=O)cc2)CCC1(C)C, the Activity (TT [3]) was “inactive”, the Activity (TT [6]) was “inactive” and the Activity (TT [8]) was “inactive”. For the same compound, the Activity (TT [11]) was “inactive” and the Activity (TT [13]) was “inactive”.

With CCC1=C(C)/C(=C/c2ccc(C(=O)NC(N)=O)cc2)CCC1(C)C the Activity (TT [3]) was “inactive”, the Activity (TT [6]) was “inactive” and the Activity (TT [8]) was “inactive”. The Activity (TT [11]) was “inactive” and the Activity (TT [13]) was “inactive”.
